Our source for the IC50 values is ChEMBL document CHEMBL1129545, “Synthesis and evaluation of the antiproliferative effects of 1-O-hexadecyl-2-O-methyl-3-O-(2'-acetamido-2'-deoxy-beta-D- glucopyranosyl)-sn-glycerol and 1-O-hexadecyl-2-O-methyl-3-0- (2'-amino-2'-deoxy-beta-D-glucopyranosyl)-sn-glycerol on epithelial cancer cell growth” (J Med Chem, 1996).

Holding throughout (format): functional, cell-based
Assay [1] has as its system OVCAR-3. The assay is described as follows: Inhibitory activity against OVCAR-3 cell growth. Conditions: Homo sapiens. Summed up: (§1)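 OVCAR-3 ovarian adenocarcinoma cells in RPMI 1640 with 20% FBS and 10 μg/mL insulin, in 24-well plates. At log phase, medium was replaced with drug-containing medium (0–30 μM, serial dilution of ethanol stocks) for 48 h. Increase in cell number was counted on a Coulter counter relative to drug-free wells, and IC50 was taken as 50% inhibition.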

The test system of assay [2] is MCF7. The assay can be described thus: Inhibitory activity against MCF-7 epithelial Cancer cell line at the concentration 0-30 uM for 48 hr. Conditions: Homo sapiens, MCF7, 48 h. Summed up: (§2)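 Human lines from frozen ATCC stocks: A549 in Ham's F-12, T84 in 1:1 F-12/DMEM, MCF-7 and A427 in DMEM, with 10% FBS. Log-phase cells in 24-well plates had medium replaced with drug-containing medium (0–30 μM, serial dilution of ethanol stocks) for 48 h. Coulter counts of cell increase as percent of drug-free controls; IC50 for 50% inhibition; means of eight determinations.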

In assay [3] the test system is A549. The assay can be described thus: Inhibitory activity against A549 epithelial Cancer cell line at the concentration 0-30 uM for 48 hr. Conditions: Homo sapiens, A549, 48 h. Summed up: as §2
The test system of assay [4] is A-427. The assay can be described thus: Inhibitory activity against A427 epithelial Cancer cell line at the concentration 0-30 uM for 48 hr. To be noted: Homo sapiens, A-427, 48 h. In short, it runs like this:
as §2

In assay [5] the test system is OVCAR-3. The assay is described as follows: Inhibitory activity against OVCAR-3 epithelial Cancer cell line at the concentration 0-30 uM for 48 hr. Conditions: Homo sapiens, OVCAR-3, 48 h. In short, it runs like this: as §1
Assay [6] has as its system T84. The assay can be described thus: Inhibitory activity against T84 epithelial Cancer cell line at the concentration 0-30 uM for 48 hr. Conditions: Homo sapiens, T84, 48 h. In short, it runs like this:
as §2

Structures are written as SMILES.

By IC50 is commonly meant the point on the concentration scale where inhibition reaches its midpoint. A higher IC50 goes with a need for much substance. `CCCCCCCCCCCCCCCCOP(=O)([O-])OCC[N+](C)(C)C` [MILTEFOSINE] gave a concentration for half-maximal inhibition (IC50) in assay [1] above 30 µM.

Regarding `CCCCCCCCCCCCCCCCOC[C@H](CO[C@H]1O[C@@H](CO)[C@H](O)[C@@H](O)[C@@H]1NC(C)=O)OC`, the IC50 in assay [2] is 17 µM; in assay [3], 9 µM; in assay [4], 24.5 µM; in assay [5] it was 12 µM; in assay [6], above 30 µM.

In the case of `CCCCCCCCCCCCCCCCOC[C@H](CO[C@H]1O[C@@H](CO)[C@H](O)[C@@H](O)[C@@H]1N)OC`, the IC50 amounted to 6.5 µM in assay [2]; 8.3 µM in assay [3]; 7 µM in assay [4]; 4 µM in assay [5]; 12.2 µM in assay [6].
